ChEMBL document CHEMBL5260822, “Structure-based design and synthesis of 2,4-diaminopyrimidines as EGFR L858R/T790M selective inhibitors for NSCLC” (Eur J Med Chem, 2017)
pIC50: −log10 of the molar value. Activity calls are given as the source filed them. No cut-off for these calls is given here.

How the values were obtained:
A-431 = test: Antiproliferative activity against human A-431 cells harboring wild type EGFR assessed as inhibition of cell proliferation incubated for 72 hrs by sulforhodamine B colorimetric assay; assay type: functional, cell-based; conditions: A-431, 72 h
[1] = molecular target: Epidermal growth factor receptor (Homo sapiens, UniProt P00533); test: Inhibition of wild type EGFR (unknown origin) expressed in baculovirus expression system by ELISA
[2] = Toxicity in BALB/c nude mouse xenografted with human NCI-H1975 cells harboring EGFR L858R/T790M mutant assessed as morphological changes in liver at 15 to 30 mg/kg, po for 18 days by hematoxylin and eosin staining based microscopic analysis; assay type: organism-based; conditions: in vivo, 432 h, dose 15-30 mg/kg, time 18 day
In short: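 H1975 subcutaneous xenografts were grown in female BALB/cA nu/nu mice (n = 6 per group), dosed at 15 or 30 mg/kg/day for 18 days or with vehicle. At the end the mice were sacrificed. Heart, kidney and liver were harvested, processed and stained with hematoxylin and eosin for routine histological examination.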

NCI-H1975 [3] = test: Antitumor activity against human NCI-H1975 cells harboring EGFR L858R/T790M mutant xenografted in BALB/c nude mouse assessed as tumor cell proliferation at 15 to 30 mg/kg, po for 18 days by Ki-67 staining based immunohistochemical analysis; assay type: functional, organism-based; conditions: dose 15-30 mg/kg, time 18.0 day
In short: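 H1975 xenograft tumors from nude mice (n = 6/group, daily dosing 18 days) were harvested, fixed in 10% formalin, paraffin-embedded and cut into 5 µm sections. Sections deparaffinized and incubated with primary anti-Ki-67 antibody at room temperature; immunoreactivity visualized with DAB.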

[4] = Toxicity in BALB/c nude mouse xenografted with human NCI-H1975 cells harboring EGFR L858R/T790M mutant assessed as mortality at 15 to 30 mg/kg, po for 18 days; assay type: organism-based; conditions: in vivo, 432 h, dose 15-30 mg/kg, time 18 day
In short: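 Female BALB/cA nu/nu mice were given 1 × 10^6 H1975 cells in 0.1 mL PBS subcutaneously in the right flank. At an average tumour volume of 100 mm3 (about 18 days post-implantation) they were randomised, n = 6 per group. Groups received 15 or 30 mg/kg/day for 18 consecutive days or vehicle. Mice were kept at constant room temperature, 12/12-h light/dark, with standard diet and water ad lib.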

NCI-H1975 [5] = test: Antitumor activity against human NCI-H1975 cells harboring EGFR L858R/T790M mutant xenografted in BALB/c nude mouse assessed as tumor growth inhibition at 15 mg/kg, po for 18 days; assay type: functional; conditions: NCI-H1975, 432 h, time 18 day, read-out: TGI
In short: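 H1975 cells (1 × 10^6 in 0.1 mL PBS) injected subcutaneously into the right flank of female nude mice. At mean tumor volume of about 100 mm3 (roughly 18 days), mice randomized, n = 6 per group, and dosed once daily for 18 days against a vehicle group. Tumor volume (0.5 × L × W²) measured every 2–3 days; tumors weighed at sacrifice. Data given as mean ± SEM.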

[6] = Oral bioavailability in Sprague-Dawley rat at 10 mg/kg and measured after 24 hrs by LC-MS/MS analysis; assay type: ADME, organism-based; conditions: in vivo
In short: (§1)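 Male Sprague–Dawley rats (190–220 g) dosed by oral gavage at 10 mg/kg in 5% DMSO / 95% HP-β-CD aqueous solution (20%); iv reference arm at 1 mg/kg. Blood sampled at 0.25, 0.5, 1, 2, 4, 6, 8 and 24 h, centrifuged (8000 × g, 6 min), and plasma quantified by LC–MS/MS.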

[7] = Half life in Sprague-Dawley rat at 10 mg/kg, po and measured after 24 hrs by LC-MS/MS analysis; assay type: ADME, organism-based; conditions: in vivo; in short: as §1
[8] = test system: Epidermal growth factor receptor (Homo sapiens), P00533 [L858R,T790M]; conditions: NCI-H1975, dose 10.0 nM, time 2.0 hrs
[9] = molecular target: ALK tyrosine kinase receptor (Homo sapiens) (UniProt Q9UM73); test: Inhibition of ALK (unknown origin) at 1000 nM by DiscoverX KINOMEscan assay relative to control; values are per cent of control
[10] = molecular target: T1, Tyrosine-protein kinase JAK3 (Homo sapiens) (UniProt P52333); test: Inhibition of JAK3 (unknown origin) at 1000 nM by DiscoverX KINOMEscan assay relative to control; values are per cent of control
T1 sequence (whole entry): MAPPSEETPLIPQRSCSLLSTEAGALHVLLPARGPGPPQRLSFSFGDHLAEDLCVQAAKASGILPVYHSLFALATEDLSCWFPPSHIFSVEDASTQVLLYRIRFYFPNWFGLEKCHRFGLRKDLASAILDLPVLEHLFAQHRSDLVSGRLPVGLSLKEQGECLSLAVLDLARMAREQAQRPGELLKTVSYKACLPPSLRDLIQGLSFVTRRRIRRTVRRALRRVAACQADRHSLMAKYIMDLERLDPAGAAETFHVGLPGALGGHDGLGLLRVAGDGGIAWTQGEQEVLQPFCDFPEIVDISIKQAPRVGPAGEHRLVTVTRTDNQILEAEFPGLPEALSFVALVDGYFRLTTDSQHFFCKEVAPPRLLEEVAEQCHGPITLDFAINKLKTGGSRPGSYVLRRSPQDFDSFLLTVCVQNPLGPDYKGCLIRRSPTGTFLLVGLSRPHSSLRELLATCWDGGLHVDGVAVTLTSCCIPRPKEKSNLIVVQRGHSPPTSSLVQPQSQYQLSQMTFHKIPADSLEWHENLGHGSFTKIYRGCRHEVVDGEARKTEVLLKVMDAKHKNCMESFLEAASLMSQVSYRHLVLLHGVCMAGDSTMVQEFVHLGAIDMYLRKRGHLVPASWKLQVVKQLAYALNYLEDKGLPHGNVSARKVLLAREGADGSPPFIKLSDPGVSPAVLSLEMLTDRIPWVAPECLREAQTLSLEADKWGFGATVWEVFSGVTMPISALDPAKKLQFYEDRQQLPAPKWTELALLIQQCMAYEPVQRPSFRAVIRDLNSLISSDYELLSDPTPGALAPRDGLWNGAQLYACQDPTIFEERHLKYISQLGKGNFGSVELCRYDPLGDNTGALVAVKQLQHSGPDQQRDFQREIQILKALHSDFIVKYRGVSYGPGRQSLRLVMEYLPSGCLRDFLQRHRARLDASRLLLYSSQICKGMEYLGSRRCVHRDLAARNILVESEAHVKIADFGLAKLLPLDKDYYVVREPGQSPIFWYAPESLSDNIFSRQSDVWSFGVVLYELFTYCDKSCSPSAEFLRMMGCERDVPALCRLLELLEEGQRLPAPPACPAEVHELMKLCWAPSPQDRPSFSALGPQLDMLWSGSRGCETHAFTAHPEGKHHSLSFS

[11] = molecular target: MAP kinase-interacting serine/threonine-protein kinase 2 (Homo sapiens) (UniProt Q9HBH9); test: Inhibition of MKNK2 (unknown origin) at 1000 nM by DiscoverX KINOMEscan assay relative to control; values are per cent of control
MAP kinase-interacting serine/threonine-protein kinase 2 (Homo sapiens), sequence (Q9HBH9 whole entry, looked up): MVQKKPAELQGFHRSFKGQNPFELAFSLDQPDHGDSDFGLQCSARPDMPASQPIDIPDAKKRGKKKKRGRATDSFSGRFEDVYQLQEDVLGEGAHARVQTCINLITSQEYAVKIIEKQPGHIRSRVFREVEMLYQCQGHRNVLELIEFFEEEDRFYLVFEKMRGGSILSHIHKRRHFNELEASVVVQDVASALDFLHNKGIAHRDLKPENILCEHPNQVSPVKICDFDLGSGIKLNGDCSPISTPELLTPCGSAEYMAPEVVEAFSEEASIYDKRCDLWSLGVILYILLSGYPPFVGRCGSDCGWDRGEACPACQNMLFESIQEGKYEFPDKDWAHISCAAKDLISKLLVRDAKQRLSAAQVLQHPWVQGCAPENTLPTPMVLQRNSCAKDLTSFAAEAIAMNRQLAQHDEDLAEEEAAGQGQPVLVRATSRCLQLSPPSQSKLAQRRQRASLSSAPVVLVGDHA

ALK tyrosine kinase receptor (Homo sapiens), sequence (Q9UM73 19-1620 limits assumed): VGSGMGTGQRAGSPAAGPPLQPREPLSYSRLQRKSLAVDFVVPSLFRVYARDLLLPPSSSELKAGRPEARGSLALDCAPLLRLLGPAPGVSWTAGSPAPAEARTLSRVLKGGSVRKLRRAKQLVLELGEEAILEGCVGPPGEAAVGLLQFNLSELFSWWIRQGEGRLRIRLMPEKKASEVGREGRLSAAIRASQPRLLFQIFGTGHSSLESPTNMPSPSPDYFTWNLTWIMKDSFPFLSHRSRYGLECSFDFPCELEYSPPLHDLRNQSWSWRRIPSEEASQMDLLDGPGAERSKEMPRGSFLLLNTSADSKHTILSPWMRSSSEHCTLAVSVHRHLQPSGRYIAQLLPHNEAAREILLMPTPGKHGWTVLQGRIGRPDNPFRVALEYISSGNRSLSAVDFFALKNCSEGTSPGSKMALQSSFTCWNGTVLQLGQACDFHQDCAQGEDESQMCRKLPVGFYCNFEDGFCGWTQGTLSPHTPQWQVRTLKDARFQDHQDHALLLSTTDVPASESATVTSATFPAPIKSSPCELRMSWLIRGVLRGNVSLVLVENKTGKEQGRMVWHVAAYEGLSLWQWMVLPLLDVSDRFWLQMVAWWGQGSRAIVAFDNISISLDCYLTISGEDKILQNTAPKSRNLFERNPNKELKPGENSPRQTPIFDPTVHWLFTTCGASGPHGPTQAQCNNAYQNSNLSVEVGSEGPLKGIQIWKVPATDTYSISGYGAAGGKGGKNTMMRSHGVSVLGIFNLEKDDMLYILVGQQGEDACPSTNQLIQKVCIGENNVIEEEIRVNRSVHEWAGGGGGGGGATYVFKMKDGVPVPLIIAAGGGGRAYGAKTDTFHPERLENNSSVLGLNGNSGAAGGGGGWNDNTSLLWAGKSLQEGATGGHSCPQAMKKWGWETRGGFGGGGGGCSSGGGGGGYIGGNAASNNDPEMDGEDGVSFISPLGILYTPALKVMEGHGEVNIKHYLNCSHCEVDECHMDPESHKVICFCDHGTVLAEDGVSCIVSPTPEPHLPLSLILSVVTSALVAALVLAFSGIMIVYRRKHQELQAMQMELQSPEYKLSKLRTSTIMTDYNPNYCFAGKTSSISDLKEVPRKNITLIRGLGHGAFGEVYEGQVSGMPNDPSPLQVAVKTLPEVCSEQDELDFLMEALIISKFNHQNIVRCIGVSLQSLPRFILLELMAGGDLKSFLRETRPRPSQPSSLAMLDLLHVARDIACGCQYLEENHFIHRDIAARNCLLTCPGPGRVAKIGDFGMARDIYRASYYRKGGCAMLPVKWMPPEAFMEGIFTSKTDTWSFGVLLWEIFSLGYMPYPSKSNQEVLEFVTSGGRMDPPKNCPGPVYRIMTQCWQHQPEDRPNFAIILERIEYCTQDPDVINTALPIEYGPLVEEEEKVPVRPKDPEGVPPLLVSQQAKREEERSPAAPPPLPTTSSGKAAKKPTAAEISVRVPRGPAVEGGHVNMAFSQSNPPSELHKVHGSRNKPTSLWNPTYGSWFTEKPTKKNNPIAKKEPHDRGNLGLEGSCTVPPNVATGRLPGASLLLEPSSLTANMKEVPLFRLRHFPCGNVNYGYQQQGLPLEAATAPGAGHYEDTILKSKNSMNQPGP
Epidermal growth factor receptor (Homo sapiens), P00533 [L858R,T790M], sequence (P00533 whole entry T790M/L858R, looked up): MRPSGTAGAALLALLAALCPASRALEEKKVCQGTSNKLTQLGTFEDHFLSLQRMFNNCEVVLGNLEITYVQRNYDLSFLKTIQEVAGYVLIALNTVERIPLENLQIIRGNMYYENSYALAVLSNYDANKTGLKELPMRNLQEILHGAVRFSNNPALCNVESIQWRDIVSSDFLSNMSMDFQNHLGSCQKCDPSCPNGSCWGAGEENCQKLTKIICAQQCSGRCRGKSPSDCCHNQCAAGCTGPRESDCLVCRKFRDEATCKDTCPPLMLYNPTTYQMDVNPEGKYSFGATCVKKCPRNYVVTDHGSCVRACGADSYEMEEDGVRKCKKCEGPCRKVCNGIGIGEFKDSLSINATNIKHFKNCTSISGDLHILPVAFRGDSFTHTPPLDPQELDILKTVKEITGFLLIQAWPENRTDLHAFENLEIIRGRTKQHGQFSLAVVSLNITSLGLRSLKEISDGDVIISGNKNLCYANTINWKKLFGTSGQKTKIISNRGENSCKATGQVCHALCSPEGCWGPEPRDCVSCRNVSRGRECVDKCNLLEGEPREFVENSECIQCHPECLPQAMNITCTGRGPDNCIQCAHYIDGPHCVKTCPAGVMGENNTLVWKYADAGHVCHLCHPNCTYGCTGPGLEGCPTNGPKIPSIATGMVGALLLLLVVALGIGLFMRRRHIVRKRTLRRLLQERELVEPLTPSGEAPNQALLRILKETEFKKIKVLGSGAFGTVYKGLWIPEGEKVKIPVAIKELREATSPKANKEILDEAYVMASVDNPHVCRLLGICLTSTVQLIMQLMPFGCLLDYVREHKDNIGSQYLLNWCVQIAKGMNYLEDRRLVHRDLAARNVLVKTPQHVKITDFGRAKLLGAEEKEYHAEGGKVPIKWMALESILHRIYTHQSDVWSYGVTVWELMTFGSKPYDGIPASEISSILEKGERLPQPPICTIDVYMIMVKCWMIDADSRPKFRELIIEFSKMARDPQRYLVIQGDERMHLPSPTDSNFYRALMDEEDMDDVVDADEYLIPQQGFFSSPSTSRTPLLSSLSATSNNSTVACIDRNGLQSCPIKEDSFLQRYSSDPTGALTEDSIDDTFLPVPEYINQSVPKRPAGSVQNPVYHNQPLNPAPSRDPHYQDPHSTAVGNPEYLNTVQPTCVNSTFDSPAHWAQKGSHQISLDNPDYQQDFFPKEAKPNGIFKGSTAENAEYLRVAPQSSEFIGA
Epidermal growth factor receptor, sequence (P00533 whole entry): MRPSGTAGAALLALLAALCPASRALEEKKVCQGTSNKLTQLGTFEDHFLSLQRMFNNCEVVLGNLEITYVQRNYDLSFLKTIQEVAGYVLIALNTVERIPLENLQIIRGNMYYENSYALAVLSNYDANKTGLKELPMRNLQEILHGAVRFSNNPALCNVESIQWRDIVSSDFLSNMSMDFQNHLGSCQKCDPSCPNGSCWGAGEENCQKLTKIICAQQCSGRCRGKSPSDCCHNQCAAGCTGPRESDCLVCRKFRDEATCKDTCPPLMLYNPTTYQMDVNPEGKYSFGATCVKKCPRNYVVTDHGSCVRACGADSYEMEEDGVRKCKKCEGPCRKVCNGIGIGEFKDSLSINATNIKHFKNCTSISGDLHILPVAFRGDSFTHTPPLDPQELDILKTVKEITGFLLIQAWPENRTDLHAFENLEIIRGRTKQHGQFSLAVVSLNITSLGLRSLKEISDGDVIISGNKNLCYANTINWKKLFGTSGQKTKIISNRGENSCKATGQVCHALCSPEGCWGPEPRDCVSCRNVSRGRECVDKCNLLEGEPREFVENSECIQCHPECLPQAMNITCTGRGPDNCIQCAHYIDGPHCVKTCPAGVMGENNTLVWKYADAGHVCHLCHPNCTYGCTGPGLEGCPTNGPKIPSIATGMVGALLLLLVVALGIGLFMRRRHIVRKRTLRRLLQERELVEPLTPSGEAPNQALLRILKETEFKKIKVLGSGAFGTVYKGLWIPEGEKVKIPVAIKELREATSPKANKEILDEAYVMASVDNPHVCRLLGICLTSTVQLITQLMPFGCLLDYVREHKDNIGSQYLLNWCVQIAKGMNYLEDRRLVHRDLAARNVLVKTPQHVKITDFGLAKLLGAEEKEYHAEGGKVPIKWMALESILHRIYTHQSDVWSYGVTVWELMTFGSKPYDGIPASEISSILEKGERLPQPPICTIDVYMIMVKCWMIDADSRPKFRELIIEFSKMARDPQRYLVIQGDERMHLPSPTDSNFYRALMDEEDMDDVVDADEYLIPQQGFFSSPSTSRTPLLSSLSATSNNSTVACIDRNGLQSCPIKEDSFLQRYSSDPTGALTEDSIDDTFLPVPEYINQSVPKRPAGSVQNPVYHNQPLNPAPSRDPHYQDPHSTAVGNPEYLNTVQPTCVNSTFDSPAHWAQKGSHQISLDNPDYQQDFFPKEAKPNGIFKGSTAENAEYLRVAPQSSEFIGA

## C=CC(=O)Nc1cc(Nc2ncc(Br)c(Nc3ccc4ccn(C)c4c3)n2)c(OC)cc1N1CCN(C)CC1
A-431
  pIC50: 5.77
[1]
  pIC50: 6.55
[2]
  Activity: Non-Toxic
NCI-H1975 [3]
  Activity: Active
[4]
  Activity: Non-Toxic
NCI-H1975 [5]
  inhibition in vivo at 15 mg/kg: 62%
[6]
  F: 52.3%
[7]
  half-life: 3.25 h
[8]
  inhibition: Active
[9]
  residual activity: < 10%
[10]
  residual activity: < 1%
[11]
  residual activity: < 10%
